Data set [1] concerns Plasma. Nature of the data set: Protein binding in pooled human plasma by microdialysis. The data set is classed as ADME, cell-free. The gist of the method:
(§1)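 In vitro microdialysis at 20, 40, 80, 160 and 320 μg/ml drug, in triplicate, at 37°C. Matrices were THB with 40 g/liter BSA or HSA, pooled adult bovine serum, or untreated pooled human plasma. Probes were perfused with lactated Ringer at 2.0 μl/min, with recovery set in Ringer alone. Samples were taken over a 30-min period and assayed by HPLC-UV. Binding = 1 − dialysate/(recovery × total).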

In data set [2] the target is Albumin (Homo sapiens, UniProt P02768). Nature of the data set: Binding affinity to human serum albumin in THB medium containing 40 g/L HSA. Format: ADME. To be noted: human serum albumin (40 g/L) in THB medium, read-out: PB (converted). The gist of the method: as §1
Sequence of Albumin (Homo sapiens, UniProt P02768) (P02768 whole entry): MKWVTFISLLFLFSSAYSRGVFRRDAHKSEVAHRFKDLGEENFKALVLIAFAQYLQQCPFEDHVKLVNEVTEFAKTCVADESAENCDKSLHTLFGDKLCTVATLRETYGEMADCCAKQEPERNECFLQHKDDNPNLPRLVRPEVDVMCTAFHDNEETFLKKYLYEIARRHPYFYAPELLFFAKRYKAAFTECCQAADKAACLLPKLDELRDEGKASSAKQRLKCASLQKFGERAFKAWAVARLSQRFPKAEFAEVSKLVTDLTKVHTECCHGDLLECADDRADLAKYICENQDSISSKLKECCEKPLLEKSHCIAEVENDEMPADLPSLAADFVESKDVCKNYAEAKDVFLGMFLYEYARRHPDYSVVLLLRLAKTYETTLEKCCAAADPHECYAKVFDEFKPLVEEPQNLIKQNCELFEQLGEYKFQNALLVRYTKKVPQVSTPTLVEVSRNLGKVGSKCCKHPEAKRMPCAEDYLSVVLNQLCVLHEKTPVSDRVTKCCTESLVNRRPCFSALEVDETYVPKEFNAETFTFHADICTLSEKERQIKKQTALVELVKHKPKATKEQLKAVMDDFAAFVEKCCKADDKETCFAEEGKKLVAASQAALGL
Data set [3] has as its target T1, Albumin (Bos taurus, UniProt P02769). Nature of the data set: Binding affinity to pooled adult bovine serum albumin. The data set is classed as ADME. The note with it: cattle, read-out: PB (converted). The gist of the method: as §1
Data set [4] concerns the target T1, Albumin. In words: Binding affinity to bovine serum albumin in THB medium containing 40 g/L BSA. The data set is classed as ADME. To be noted: cattle, bovine serum albumin (40 g/L) in THB medium; read-out: PB (converted). The gist of the method: as §1
Data set [5] relates to Escherichia coli. Nature of the data set: Antimicrobial activity against Escherichia coli ATCC 25922 by serial dilution twofold broth microdilution method. To be noted: in the assay text read “macrodilution” for “microdilution”. The data set is classed as functional. Summed up:
(§2)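 Broth macrodilution, serial twofold dilutions, run per CLSI guidelines. Media were MHB (E. coli) or THB (S. pneumoniae), used with or without 40 g/liter BSA or HSA; supplemented broth was 0.2-μm filtered and adjusted to pH 7.4. Inoculum came from overnight 5% sheep blood agar colonies set to 0.5 McFarland in saline and diluted in broth to ~5 × 10⁵ CFU/ml. Six determinations; values reported as modes.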

Data set [6] relates to Escherichia coli. Nature of the data set: Antimicrobial activity against Escherichia coli ATCC 25922 by serial dilution twofold broth microdilution method in presence of 40 g/L bovine serum albumin. To be noted: in the assay text read “macrodilution” for “microdilution”. Format: functional. The gist of the method:
as §2
On the technique in general: Broth dilution looks for growth in wells or tubes with falling amounts of substance.

The test system of data set [7] is Streptococcus pneumoniae. Nature of the data set: Antimicrobial activity against penicillin-sensitive Streptococcus pneumoniae ATCC 6303 by serial dilution twofold broth microdilution method. Format: functional. To be noted: in the assay text read “macrodilution” for “microdilution”. Summed up: as §2
The subject of data set [8] is Streptococcus pneumoniae. Nature of the data set: Antimicrobial activity against penicillin-sensitive Streptococcus pneumoniae ATCC 6303 by serial dilution twofold broth microdilution method in presence of 40 g/L bovine serum albumin. The note with it: in the assay text read “macrodilution” for “microdilution”. Format: functional. Summed up: as §2
Data set [9] has as its system Streptococcus pneumoniae. In words: Antimicrobial activity against penicillin-sensitive Streptococcus pneumoniae ATCC 6303 by serial dilution twofold broth microdilution method in presence of 40 g/L human serum albumin. The data set is classed as functional. The note with it: in the assay text read “macrodilution” for “microdilution”. Summed up: as §2
The test system of data set [10] is Escherichia coli. Nature of the data set: Bactericidal activity against Escherichia coli ATCC 25922 at 8 times MIC after 24 hrs by time kill analysis. Format: functional, organism-based.
Data set [11] relates to Streptococcus pneumoniae. Nature of the data set: Bactericidal activity against penicillin-sensitive Streptococcus pneumoniae ATCC 6303 at 8 times MIC after 24 hrs by time kill analysis. The data set is classed as functional, organism-based.
The test system of data set [12] is Escherichia coli. Nature of the data set: Antimicrobial activity against Escherichia coli ATCC 25922 assessed as maximum killing rate constant. The data set is classed as functional. The gist of the method:
(§3)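 Constant-concentration time-kill curves, 6 h, in triplicate. […] Inoculum of ~5 × 10⁵ CFU/ml was grown 2 h before drug was added. Samples taken 0–6 h were counted by droplet plating after 20–24 h at 37°C. A two-compartment model (susceptible plus persister cells) was fitted simultaneously across conditions to obtain growth and maximal kill rate constants.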

Data set [13] has as its system Streptococcus pneumoniae. In words: Antimicrobial activity against penicillin-sensitive Streptococcus pneumoniae ATCC 6303 assessed as maximum killing rate constant. Format: functional. The gist of the method: as §3
The test system of data set [14] is Escherichia coli. Nature of the data set: Antimicrobial activity against Escherichia coli ATCC 25922 assessed as growth rate constant. The data set is classed as functional. The gist of the method: as §3
Data set [15] concerns Streptococcus pneumoniae. Nature of the data set: Antimicrobial activity against penicillin-sensitive Streptococcus pneumoniae ATCC 6303 assessed as growth rate constant. The data set is classed as functional. Summed up:
as §3

The nature of data set [16]: Plasma protein binding in healthy human 1t […], iv administered as single dose by LC-MS-MS method. Format: ADME, organism-based. To be noted: read-out: PPB (converted).
In data set [17] the test system is Escherichia coli. In words: Antimicrobial activity against Escherichia coli ATCC 25922. The data set is classed as functional, organism-based. The gist of the method:
as §2

Data set [18] deals with Escherichia coli. Nature of the data set: Antimicrobial activity against Escherichia coli ATCC 25922 in presence of bovine serum albumin. The data set is classed as functional, organism-based. The gist of the method: as §2
The test system of data set [19] is Escherichia coli. Nature of the data set: Antimicrobial activity against Escherichia coli ATCC 25922 by in presence of human serum albumin. The data set is classed as functional, organism-based. The gist of the method:
as §2

Data set [20] relates to Streptococcus pneumoniae. Nature of the data set: Antimicrobial activity against penicillin-sensitive Streptococcus pneumoniae ATCC 6303. Format: functional, organism-based. The gist of the method: as §2
Data set [21] deals with Streptococcus pneumoniae. Nature of the data set: Antimicrobial activity against penicillin-sensitive Streptococcus pneumoniae ATCC 6303 in presence of bovine serum albumin. The data set is classed as functional, organism-based. The gist of the method: as §2
Data set [22] concerns Streptococcus pneumoniae. Nature of the data set: Antimicrobial activity against penicillin-sensitive Streptococcus pneumoniae ATCC 6303 in presence of human serum albumin. The data set is classed as functional, organism-based. The gist of the method:
as §2

Data set [23] deals with Escherichia coli. In words: Antimicrobial activity against Escherichia coli ATCC 25922 by serial dilution twofold broth macrodilution method in presence of 40 g/L human serum albumin.
Data set [24] deals with Escherichia coli. Nature of the data set: Bactericidal activity against Escherichia coli ATCC 25922 at 8 times MIC after 24 hrs by time kill analysis in presence of 40 g/L human serum albumin. Format: functional, organism-based.
The test system of data set [25] is Streptococcus pneumoniae. Nature of the data set: Bactericidal activity against penicillin-sensitive Streptococcus pneumoniae ATCC 6303 at 8 times MIC after 24 hrs by time kill analysis in presence of 40 g/L human serum albumin. Format: functional, organism-based.
In data set [26] the test system is Escherichia coli. Nature of the data set: Bactericidal activity against Escherichia coli ATCC 25922 at 8 times MIC after 6 hrs by time kill analysis in presence of 40 g/L bovine serum albumin.
In data set [27] the test system is Streptococcus pneumoniae. In words: Bactericidal activity against penicillin-sensitive Streptococcus pneumoniae ATCC 6303 at 8 times MIC after 6 hrs by time kill analysis in presence of 40 g/L bovine serum albumin.
Data set [28] is described as follows: Plasma protein binding in human at < 100 ug/ml. The data set is classed as ADME, cell-free. The note with it: read-out: PPB (converted).
The test system of data set [29] is Plasma. Nature of the data set: Plasma protein binding in human at 400 ug/ml. Format: ADME, cell-free.

In brackets after ≈: the same amount, converted by molar mass. Activity calls are given as the source filed them. The rule behind the calls is not given here.

T1 sequence (P02769 whole entry): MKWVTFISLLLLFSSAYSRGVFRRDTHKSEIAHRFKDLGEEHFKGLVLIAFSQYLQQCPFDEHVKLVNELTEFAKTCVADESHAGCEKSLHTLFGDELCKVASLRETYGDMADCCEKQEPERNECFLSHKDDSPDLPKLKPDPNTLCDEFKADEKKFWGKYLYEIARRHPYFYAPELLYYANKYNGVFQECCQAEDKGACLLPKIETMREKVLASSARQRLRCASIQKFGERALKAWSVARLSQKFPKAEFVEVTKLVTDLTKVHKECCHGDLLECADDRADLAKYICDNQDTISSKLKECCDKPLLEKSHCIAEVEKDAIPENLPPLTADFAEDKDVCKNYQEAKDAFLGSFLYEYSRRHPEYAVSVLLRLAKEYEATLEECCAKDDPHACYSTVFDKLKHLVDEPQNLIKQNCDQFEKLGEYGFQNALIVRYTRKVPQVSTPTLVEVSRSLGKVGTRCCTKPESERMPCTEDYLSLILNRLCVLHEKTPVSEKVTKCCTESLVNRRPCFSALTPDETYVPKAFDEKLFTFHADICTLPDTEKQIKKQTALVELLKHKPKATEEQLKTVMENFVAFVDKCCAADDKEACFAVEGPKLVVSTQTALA

Broadly, the MIC is the lowest concentration that inhibits growth of the organism. For orientation: EC50 means the midpoint of the concentration-response curve. As to `C[C@@H](O)[C@H]1C(=O)N2C(C(=O)O)=C(S[C@@H]3CN[C@H](C(=O)Nc4cccc(C(=O)O)c4)C3)[C@H](C)[C@H]12` [ERTAPENEM], the PPB in [1] was 73.8%. Moreover, the fraction unbound in data set [2] is 0.822; in [3], 0.617; in data set [4], 0.876; in data set [16], 0.16. Also, the minimum inhibitory concentration (MIC) in [5] came out at 0.015 µg/mL (≈ 0.0315 µM); in data set [6] it was 0.015 µg/mL; in [7], 0.025 µg/mL (≈ 0.0526 µM); in data set [8], 0.025 µg/mL; in data set [9] it was 0.025 µg/mL; in data set [23], 0.03 µg/mL. For the same compound, the outcome in [10] and in data set [11] was Active. Further, the results for the Kkmax in [12] and in [13] were 6.02 h⁻¹ and 3.28 h⁻¹, respectively. Moreover, the Ks was 2.76 h⁻¹ in [14] and 2.28 h⁻¹ in [15]. For the same compound, the EC50 in [17] is 0.01 µg/mL (≈ 0.021 µM); in data set [18], 0.02 µg/mL; in data set [19], 0.014 µg/mL; in data set [20], 0.01 µg/mL (≈ 0.021 µM); in data set [21] it was 0.01 µg/mL; in [22] it was 0.019 µg/mL.
`CO/N=C(\C(=O)N[C@@H]1C(=O)N2C(C(=O)O)=C(CSc3nc(=O)c(O)nn3C)CS[C@H]12)c1csc(N)n1` [CEFTRIAXONE]: the MIC in data set [5] was 0.064 µg/mL (≈ 0.115 µM); in data set [6], 0.064 µg/mL; in data set [7] it was 0.01 µg/mL (≈ 0.018 µM); in [8], 0.02 µg/mL; in [9], 0.16 µg/mL; in data set [23], 2 µg/mL. Besides, the outcome in [10] and in data set [11] was Active. Also, the result in [24], in [25], in [26] and in [27] was inactive. Besides, the Kkmax in [12] amounted to 6.34 h⁻¹; in [13], 3.59 h⁻¹. Also, the figures for the Ks in [14] and in [15] were 2.4 h⁻¹ and 1.56 h⁻¹, respectively. The EC50 amounted to 0.027 µg/mL (≈ 0.0487 µM) in data set [17]; 0.057 µg/mL in [18]; 1.1 µg/mL in [19]; 0.004 µg/mL (≈ 0.00721 µM) in data set [20]; 0.015 µg/mL in [21]; 0.084 µg/mL in data set [22].
Turning to `CO/N=C(\C(=O)N[C@@H]1C(=O)N2C(C(=O)O)=C(CSc3nc(=O)c(=O)[nH]n3C)CS[C@H]12)c1csc(N)n1` [CEFTRIAXONE], the PPB in data set [1] is recorded as 76.8%; in data set [29], 60%. For the same compound, the fraction unbound is 0.431 in data set [2]; 0.693 in [3]; 0.798 in data set [4]; 0.1 in [28]; 0.17 in data set [16].
